Test results: ChEMBL document CHEMBL3352492, “Selenorhodamine photosensitizers for photodynamic therapy of P-glycoprotein-expressing cancer cells” (J Med Chem, 2014)
Active and inactive are the calls of the source. No cut-off for these calls is given here.

Tests used:
[1] = system: Colon 26; assay: Photo-toxicity in mouse Colon 26 cells assessed as reduction in cell surviving fraction at 1 Jcm'-2 of continuous illumination with 350 to 700 nm light incubated for 48 hrs by sulforhodamine B assay; assay type: functional, cell-based; conditions: Colon 26, 48 h
Method in brief: (§1)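 Colo-26 cells were incubated 1 h in the dark with 0.1–0.5 μM […], then irradiated up to 1.0 J cm^-2 with 350–700 nm tungsten–halogen light (3.7–4.1 mW cm^-2). Cells were kept 48 h and survival was measured by sulforhodamine B assay.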

[2] = system: Colon 26; assay: Photo-toxicity in mouse Colon 26 cells assessed as reduction in cell surviving fraction at 0.15 uM at 1 Jcm'-2 of continuous illumination with 350 to 700 nm light incubated for 48 hrs by sulforhodamine B assay; assay type: functional, cell-based
[3] = Lipophilicity, log P of the compound by pH 7.4 at 23 degC by UV-visible spectrophotometry based shake flask method; assay type: physicochemical; conditions: buffer
Method in brief: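 Shake-flask method. A saturated n-octanol solution of dye was mixed with an equal volume of PBS, pH 7.4, at 23 °C for 3–5 min, then left 1 h to settle. The concentration in each layer was measured by UV–visible spectrophotometry.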

[4] = system: Colon 26; assay: Drug uptake in mouse Colon 26 cells at 0.5 uM in absence of 100 uM verapamil by flow cytometry; assay type: ADME, cell-based; conditions: colon 26, 0.5 µM
Method in brief: (§2)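 Colo-26 cells given 0.5 μM dye for 1 h, with or without 100 μM verapamil. Uptake read by flow cytometry as relative fluorescence, excitation 561 nm and emission 710 nm. Error bars are SD.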

[5] = system: Colon 26; assay: Drug uptake in mouse Colon 26 cells at 0.5 uM in presence of 100 uM verapamil by flow cytometry; assay type: ADME, cell-based; conditions: colon 26, 0.5 µM; method in brief: as §2
[6] = system: Colon 26; assay: Photo-toxicity in mouse Colon 26 cells assessed as reduction in cell surviving fraction at 0.5 Jcm'-2 of continuous illumination with 350 to 700 nm light incubated for 48 hrs by sulforhodamine B assay; assay type: functional, cell-based; conditions: Colon 26, 48 h; method in brief: as §1
[7] = system: Colon 26; assay: Potentiation of 0.5 uM doxorubicin-induced cytotoxicity against mouse Colon 26 cells at 0.15 uM incubated in dark for 1 hr then irradiated with light dose of 1 Jcm'-2 of 611 nm laser light measured after 48 hrs by sulforhodamine B assay; assay type: functional, cell-based
Method in brief: (§3)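 Colo-26 cells were plated at 10 000/well and held 24 h. Doxorubicin (0.005, 0.05, 0.5, 1.0 or 5.0 μM) was added with 0.15 μM selenorhodamine, both diluted in RPMI from stocks, with Dox-only and dye-only wells. After 1 h in the dark, cells were laser-irradiated at λmax ± 2 nm, 3.2 mW cm⁻², 1 J cm⁻². Fresh medium, then 48 h at 37 °C, 5% CO₂. Surviving fraction by SRB absorbance at 570 nm; six replicates.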

[8] = Selectivity index, ratio of LD50 dark toxicity against mouse Colon 26 cells to EC50 for Photo-toxicity against mouse Colon 26 cells 1 Jcm'-2 of continuous illumination with 350 to 700 nm light; assay type: cell-based; conditions: read-out: Ratio LD50/EC50
[9] = system: Colon 26; assay: Potentiation of 1 uM doxorubicin-induced cytotoxicity against mouse Colon 26 cells assessed as cell surviving fraction at 0.15 uM incubated in dark for 1 hr then irradiated with light dose of 1 Jcm'-2 of 611 nm laser light measured after 48 hrs by sulforhodamine B assay; assay type: functional; method in brief: as §3
[10] = Photo-stability assessed as drug degradation exposed to after 230 Jcm'-2 of continuous illumination with 350 to 800 nm light in solutions of 10% CH3OH in pH 7.4 buffer; assay type: physicochemical; conditions: solution of 10% CH3OH in pH 7.4 buffer, read-out: Drug degradation
[11] = Photo-stability assessed as drug degradation exposed to after 230 Jcm'-2 of continuous illumination with 500 to 800 nm light in solutions of 10% CH3OH in pH 7.4 buffer; assay type: physicochemical; conditions: solution of 10% CH3OH in pH 7.4 buffer, read-out: Drug degradation
[12] = system: Colon 26; assay: Photo-toxicity against mouse Colon 26 cells at 0.15 uM incubated in dark for 1 hr then irradiated with light dose of 1 Jcm'-2 of 611 nm laser light measured after 48 hrs by sulforhodamine B assay; assay type: functional, cell-based
Method in brief: (§4)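 Colo-26 murine colon carcinoma cells were grown in RPMI 1640 with L-glutamine, 10% FBS and 1% penicillin–streptomycin. They were plated at 10 000 cells/well and held 24 h. Selenorhodamine was added at 0.15 μM (final) and cells were kept 1 h in the dark. Cells were then irradiated with a tunable dye laser at λmax ± 2 nm, 3.2 mW cm⁻², to 1 J cm⁻². Medium was replaced, followed by 48 h at 37 °C, 5% CO₂. Viability was read by sulforhodamine B at 570 nm.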

[13] = system: Colon 26; assay: Potentiation of doxorubicin-induced cytotoxicity against mouse Colon 26 cells at 0.15 uM incubated in dark for 1 hr by sulforhodamine B assay; assay type: functional, cell-based
Method in brief: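 Colo-26 cells were plated at 10 000/well and held 24 h. Doxorubicin (0.005–5.0 μM) was applied with or without 0.15 μM selenorhodamine, with Dox-only and dye-only controls, for 1 h in the dark with no irradiation. Medium was replaced, then 48 h at 37 °C, 5% CO₂. Surviving fraction by sulforhodamine B assay (570 nm); six replicates; Student's t-test pairwise.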

[14] = system: Colon 26; assay: Dark toxicity in mouse Colon 26 cells assessed as cell surviving fraction at 0.1 to 0.5 uM incubated for 1 hr by sulforhodamine B assay; assay type: cell-based; conditions: colon 26, 1 h
Method in brief: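 Colo-26 murine colon carcinoma cells, 10 000 per well, grown 24 h in RPMI 1640 with 10% FBS. Dye at 0.1–0.5 μM for 1 h in the dark, then fresh medium and 48 h at 37 °C, 5% CO2. Viability by sulforhodamine B, absorbance at 570 nm, reported as surviving fraction.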

[15] = system: Colon 26; assay: Photo-toxicity in mouse Colon 26 cells assessed as reduction in cell surviving fraction at =< 0.5 uM and up to 1 Jcm'-2 of continuous illumination with 350 to 700 nm light incubated for 48 hrs by sulforhodamine B assay; assay type: functional, cell-based
Method in brief: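 Colo-26 cells, 10 000 per well, grown 24 h in RPMI 1640 with 10% FBS. Dye at ≤0.5 μM for 1 h in the dark. Irradiated up to 1.0 J cm^-2 with 350–700 nm tungsten–halogen light at 3.7–4.1 mW cm^-2, then 48 h at 37 °C. Survival by sulforhodamine B at 570 nm.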

[16] = Permeability in MDCK2-MDR1 cells assessed as cell associated fraction by measuring mass fraction extracted from cell monolayer by methanol wash after 1 hr flux in apical to basolateral direction at 5 uM in presence of 4.3 mg/ml BSA and in absence of P-gp inhibitor LSN335984 by mass spectrometry; assay type: ADME, cell-based, Canis lupus familiaris; conditions: dog, mdck-ii
Method in brief: (§5)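 MDCKII-MDR1 cells seeded at 50 000 cells cm^-2 on Transwell polycarbonate filters, used on day 6. After a rinse in DPBSH at 37 °C, monolayers were preincubated 30 min in 4.3 mg mL^-1 BSA/DPBSH with or without 5 μM P-gp inhibitor LSN 335984. Then 5 μM dye was added apically and run 1 h AB flux at 37 °C with nutation. Monolayers were rinsed in cold DPBS and extracted 3 min in methanol, and compound was quantified by LC-MS/MS. Cell-associated value is the percentage of added mass recovered.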

[17] = system: Colon 26; assay: Potentiation of doxorubicin-induced cytotoxicity against mouse Colon 26 cells at 0.15 uM incubated in dark for 1 hr then irradiated with light dose of 1 Jcm'-2 of 613 nm laser light measured after 48 hrs by sulforhodamine B assay; assay type: functional, cell-based; method in brief: as §3
[18] = system: Colon 26; assay: Photo-toxicity against mouse Colon 26 cells at 0.15 uM incubated in dark for 1 hr then irradiated with light dose of 1 Jcm'-2 of 613 nm laser light measured after 48 hrs by sulforhodamine B assay; assay type: functional, cell-based; method in brief: as §4
[19] = Permeability in MDCK2-MDR1 cells assessed as cell associated fraction by measuring mass fraction extracted from cell monolayer by methanol wash after 1 hr flux in apical to basolateral direction at 5 uM in presence of 4.3 mg/ml BSA and in presence of P-gp inhibitor LSN335984 by mass spectrometry; assay type: ADME, cell-based, Canis lupus familiaris; conditions: dog, mdck-ii; method in brief: as §5
[20] = system: Colon 26; assay: Photo-toxicity in mouse Colon 26 cells assessed as reduction in cell surviving fraction at 15 Jcm'-2 of continuous illumination with 360 to 800 nm light incubated for 48 hrs by sulforhodamine B assay; conditions: Colon 26, 48 h
[21] = system: Colon 26; assay: Photo-toxicity in mouse Colon 26 cells assessed as reduction in cell surviving fraction at 0.15 uM at >5 Jcm'-2 of continuous illumination with 350 to 700 nm light incubated for 48 hrs by sulforhodamine B assay; assay type: functional, cell-based

Row | Compound | EC50 [1] | logD [3] | Drug uptake [4] | fold change (FC) [5] | EC50 [6] | Activity [13] | Activity [14] | Activity [15] | further results
1 | CCN(CC)C(=S)c1ccc(-c2c3ccc(=[N+](C)C)cc-3[se]c3cc4c(cc23)C(C)(C)CCN4C)s1.[Cl-] | 170 nM | 2.41 | Active | 1.3 | 200 nM | inactive |  |  | Activity [2]: Active; Activity [7]: Active; selectivity ratio [8]: 56; Activity [9]: <=0.2; degraded [10]: 50%; degraded [11]: 50%; Activity [12]: Active
2 | CN1CCC(C)(C)c2cc3c(-c4ccc(C(=S)N5CCCCC5)s4)c4ccc(=[N+](C)C)cc-4sc3cc21.F[P-](F)(F)(F)(F)F |  |  | Active |  |  |  | > 0.95 | inactive | Drug uptake [5]: Not Active
3 | CCN(CC)C(=S)c1ccc(-c2c3ccc(=[N+](C)C)cc-3sc3cc4c(cc23)C(C)(C)CCN4C)s1.F[P-](F)(F)(F)(F)F |  |  | Active | 1.3 |  |  | > 0.95 | inactive | 
4 | CCN(CC)C(=O)c1ccc(-c2c3ccc(=[N+](C)C)cc-3sc3cc4c(cc23)C(C)(C)CCN4C)s1.F[P-](F)(F)(F)(F)F |  |  |  | 7 |  |  | > 0.95 | inactive | 
5 | CN1CCC(C)(C)c2cc3c(-c4ccc(C(=O)N5CCCCC5)s4)c4ccc(=[N+](C)C)cc-4sc3cc21.F[P-](F)(F)(F)(F)F |  |  |  |  |  |  | > 0.95 | inactive | 
6 | CN1CCC(C)(C)c2cc3c(-c4ccc(C(=O)N5CCCCC5)s4)c4ccc(=[N+](C)C)cc-4[se]c3cc21.[Cl-] | 410 nM | 2.23 |  |  | > 500 nM | inactive |  |  | Activity [16]: 16%; Activity [17]: inactive; Activity [18]: inactive; Activity [19]: 39%
7 | CN(C)c1ccc(-c2cc(-c3ccc(N)cc3)[s+]c(-c3ccc(N)cc3)c2)cc1 |  |  |  |  |  |  |  |  | EC50 [20]: 70 nM
8 | CN1CCC(C)(C)c2cc3c(-c4ccc(C(=S)N5CCCCC5)s4)c4ccc(=[N+](C)C)cc-4[se]c3cc21.[Cl-] | 140 nM | 1.61 | Active |  | 220 nM | inactive |  |  | Activity [16]: 45%; Activity [2]: Active; Activity [7]: Active; Activity [9]: <=0.2; degraded [10]: 50%; degraded [11]: 50%; Activity [12]: Active; Activity [19]: 55%
9 | CCN(CC)C(=O)c1ccc(-c2c3ccc(=[N+](C)C)cc-3[se]c3cc4c(cc23)C(C)(C)CCN4C)s1.[Cl-] | 300 nM | 2.26 |  | 5 | 310 nM | inactive |  |  | Activity [21]: Active; Activity [17]: inactive; selectivity ratio [8]: 26; Activity [18]: inactive
